Test results reported in ChEMBL document CHEMBL2069262, “Stimulation of Glucose-Dependent Insulin Secretion by a Potent, Selective sst3 Antagonist” (ACS Med Chem Lett, 2012).
The source made the active and inactive calls. The rule behind the calls is not given here.

Assays:
[1] = molecular target: T1, Somatostatin receptor type 3 (Homo sapiens, UniProt P32745); test: Displacement of [125I]SS-14 from human SST3 receptor expressed in CHO cells after 60 mins by scintillation counting; type: cell-based
T1 sequence (P32745 whole entry): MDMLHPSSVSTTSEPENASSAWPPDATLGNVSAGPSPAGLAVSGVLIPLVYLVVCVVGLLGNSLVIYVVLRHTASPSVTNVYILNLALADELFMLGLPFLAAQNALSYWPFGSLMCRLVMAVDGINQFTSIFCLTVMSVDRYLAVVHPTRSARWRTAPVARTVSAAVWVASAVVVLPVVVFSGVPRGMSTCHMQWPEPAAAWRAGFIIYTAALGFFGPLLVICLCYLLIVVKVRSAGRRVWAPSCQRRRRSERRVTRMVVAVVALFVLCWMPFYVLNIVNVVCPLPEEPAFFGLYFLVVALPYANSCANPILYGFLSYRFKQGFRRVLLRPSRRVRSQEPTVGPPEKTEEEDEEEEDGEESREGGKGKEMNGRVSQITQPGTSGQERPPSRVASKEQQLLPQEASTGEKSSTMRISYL

[2] = molecular target: T1, Somatostatin receptor type 3; type: functional, cell-based, CHO
[3] = Activation of glucose-stimulated insulin secretion in C57BL/6J mouse pancreatic islets at 10 nM after 1 hr by ELISA in presence of 16 mM glucose relative to DMSO; type: functional; details: Pancreatic islet
Outline: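 Pancreatic islets were isolated from normal C57BL/6J mice. Insulin secretion was measured at 2 and 16 mM glucose. Treatments were test agent at 10 μM, octreotide at 50 nM, the two combined, DMSO as negative control and GLP-1 at 10 nM as positive control. n = 4.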

[4] = molecular target: Voltage-gated inwardly rectifying potassium channel KCNH2 (Homo sapiens, UniProt Q12809); test: Displacement of [35S]MK499 from human Erg expressed in HEK293 cells after 60 mins by scintillation counting; type: cell-based
Sequence of Voltage-gated inwardly rectifying potassium channel KCNH2 (Q12809 whole entry): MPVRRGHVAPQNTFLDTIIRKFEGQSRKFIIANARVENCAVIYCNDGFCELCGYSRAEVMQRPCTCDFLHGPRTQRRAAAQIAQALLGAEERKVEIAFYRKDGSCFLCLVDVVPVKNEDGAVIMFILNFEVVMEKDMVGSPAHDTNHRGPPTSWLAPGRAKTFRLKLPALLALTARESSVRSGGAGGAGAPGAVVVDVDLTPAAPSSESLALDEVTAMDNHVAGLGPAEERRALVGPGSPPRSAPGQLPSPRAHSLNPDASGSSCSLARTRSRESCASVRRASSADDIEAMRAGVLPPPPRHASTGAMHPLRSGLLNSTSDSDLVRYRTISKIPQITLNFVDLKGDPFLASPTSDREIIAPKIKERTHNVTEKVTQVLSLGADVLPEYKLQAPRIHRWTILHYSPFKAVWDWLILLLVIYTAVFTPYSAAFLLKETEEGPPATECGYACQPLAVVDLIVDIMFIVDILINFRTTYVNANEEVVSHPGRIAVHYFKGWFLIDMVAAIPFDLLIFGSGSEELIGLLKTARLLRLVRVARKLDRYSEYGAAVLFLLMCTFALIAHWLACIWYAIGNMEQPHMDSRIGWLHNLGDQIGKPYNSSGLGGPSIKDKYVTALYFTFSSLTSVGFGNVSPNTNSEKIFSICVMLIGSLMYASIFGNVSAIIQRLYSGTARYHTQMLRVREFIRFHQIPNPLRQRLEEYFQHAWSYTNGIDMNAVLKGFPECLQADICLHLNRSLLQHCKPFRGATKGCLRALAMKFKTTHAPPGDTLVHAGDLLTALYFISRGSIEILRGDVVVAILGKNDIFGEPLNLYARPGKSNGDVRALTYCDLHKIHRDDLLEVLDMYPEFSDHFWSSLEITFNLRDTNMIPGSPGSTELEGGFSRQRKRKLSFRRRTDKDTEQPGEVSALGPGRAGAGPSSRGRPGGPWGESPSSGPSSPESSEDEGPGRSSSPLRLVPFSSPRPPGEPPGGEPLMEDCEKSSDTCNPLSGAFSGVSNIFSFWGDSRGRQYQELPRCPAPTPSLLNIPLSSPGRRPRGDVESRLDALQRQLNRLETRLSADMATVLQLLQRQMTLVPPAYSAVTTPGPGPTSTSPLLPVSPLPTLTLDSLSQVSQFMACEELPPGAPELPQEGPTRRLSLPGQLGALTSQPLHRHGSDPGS

[5] = molecular target: Voltage-gated L-type calcium channel (Homo sapiens, UniProt Q13936+Q13698+Q01668+O60840); test: Binding affinity to L-type calcium channel
[6] = Clearance in C57BL/6N mouse at 1 mg/kg, iv and 2 mg/kg, po; type: ADME, organism-based; details: in vivo
[7] = Half life in C57BL/6N mouse at 1 mg/kg, iv and 2 mg/kg, po; type: ADME, organism-based; details: in vivo
[8] = Volume of distribution at steady state in C57BL/6N mouse at 1 mg/kg, iv and 2 mg/kg, po; type: ADME, organism-based; details: in vivo, read-out: Vdss
[9] = Oral bioavailability in C57BL/6N mouse at 2 mg/kg; type: ADME, organism-based; details: in vivo
Mus musculus = test: Dose normalized AUC in C57BL/6N mouse at 2 mg/kg, po; type: ADME, organism-based; parameters: dose 2 mg/kg, route oral; details: in vivo
[10] = Cmax in C57BL/6N mouse at 2 mg/kg, po; type: ADME, organism-based; parameters: dose 2 mg/kg, route oral; details: in vivo

IC50 [1]	IC50 [2]	SMILES	IC50 [4]	also measured
0.063 µM	0.22 µM	c1ccc(-c2c[nH]c([C@H]3Cc4c([nH]c5ccccc45)C(C4CCNCC4)N3)n2)cc1 (stereo partly drawn)		
0.12 µM	0.29 µM	O=S1(=O)CCC(C2N[C@@H](c3nc(-c4ccccc4)c[nH]3)Cc3c2[nH]c2ccccc32)CC1 (stereo partly drawn)	0.1 µM	
0.021 µM	0.024 µM	[O-][S+]1CCC(C2N[C@@H](c3nc(-c4ccccc4)c[nH]3)Cc3c2[nH]c2ccccc32)CC1 (single isomer, unassigned; isomer 2)	0.1 µM	

Second part, the molecule before the results:

SMILES	IC50 [1]	IC50 [2]	IC50 [4]	also measured
CS(=O)(=O)N1CCC(C2N[C@@H](c3nc(-c4ccccc4)c[nH]3)Cc3c2[nH]c2ccccc32)CC1 (stereo partly drawn)	0.044 µM			
CC[C@H](C)[C@H](NC(=O)[C@H](Cc1ccccc1)NC(=O)[C@H](CCC(=O)O)NC(=O)[C@H](CCCCN)NC(=O)[C@H](C)NC(=O)[C@H](C)NC(=O)[C@H](CCC(N)=O)NC(=O)CNC(=O)[C@H](CCC(=O)O)NC(=O)[C@H](CC(C)C)NC(=O)[C@H](Cc1ccc(O)cc1)NC(=O)[C@H](CO)NC(=O)[C@H](CO)NC(=O)[C@@H](NC(=O)[C@H](CC(=O)O)NC(=O)[C@H](CO)NC(=O)[C@@H](NC(=O)[C@H](Cc1ccccc1)NC(=O)[C@@H](NC(=O)CNC(=O)[C@H](CCC(=O)O)NC(=O)[C@H](C)N[C@@H](Cc1cnc[nH]1)C(=O)O)[C@@H](C)O)[C@H](C)O)C(C)C)C(=O)N[C@@H](C)C(=O)N[C@@H](Cc1c[nH]c2ccccc12)C(=O)N[C@@H](CC(C)C)C(=O)N[C@H](C(=O)N[C@@H](CCCCN)C(=O)NCC(=O)N[C@@H](CCCNC(=N)N)C(N)=O)C(C)C				Activity [3]: Active
CCCCC1(CCCC)N[C@@H](c2nc(-c3ccccc3)c[nH]2)Cc2c1[nH]c1ccccc21			0.15 µM	IC50 [5]: 0.128 µM; clearance [6]: 7.56 L/h/kg
CNC(=O)N1CCC(C2N[C@@H](c3nc(-c4ccccc4)c[nH]3)Cc3c2[nH]c2ccccc32)CC1 (stereo partly drawn)	0.035 µM	0.18 µM	0.24 µM	
CCOCC1(COCC)N[C@@H](c2nc(-c3ccccc3)c[nH]2)Cc2c1[nH]c1ccccc21				half-life [7]: 32.4 min; Vd [8]: 0.7 L/kg; bioavailability [9]: 4%; IC50 [5]: 1.526 µM; AUC/dose (Mus musculus): 0.06 µM·h/mg; Cmax [10]: 0.13 µM; clearance [6]: 1.86 L/h/kg
